LMPTP block – LMPTP (human) inhibition. P24666. recombinant LMPTP-A, OMFP fluorogenic substrate, fluorescence intensity. inhibition, % at 20 µM. 360,000 compounds, 0.22% hits;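 active means compounds that cut the enzyme signal by at least half of the control window in the single-dose screen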;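 further: plate controls were DMSO wells with enzyme plus substrate for no effect and substrate without enzyme for full effect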
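Test system – LMPTP-A enzyme · Amount – LMPTP-A at 0.625 nM final in the reaction · Buffer or medium – Bis-Tris pH 6.0, DTT, detergent · Reagent – OMFP 400 µM · Doses – single 20 µM dose · Schedule – reaction 50 min, room temperature, dark · Detection – fluorescence intensity of OMFP turnover product · Evaluation – percent inhibition versus substrate-only and uninhibited controls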
DNMT1 inh – inhibitors of human DNMT1; DNMT1 molecular beacon, Hinp1I cleavage, fluorescence; inhibition (reported as % activation of signal), % at 10 µM; 360,000 compounds, 0.83% hits; in the data active means inhibition above about 50%
Scp1 inh – Scp-1 (human) phosphatase inhibition. Recombinant Scp1, phosphopeptide, malachite green phosphate absorbance. Q9GZU7. 340,000 compounds, 0.88% hits. inhibition, % at 20 µM;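 active means inhibition above about 50% at 20 µM, limit read from the data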;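 further: plate controls were DMSO wells with enzyme for no effect and wells lacking enzyme for full effect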
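Test system: SCP-1 phosphatase catalytic domain, residues 76-261; measured by: colorimetric phosphate reagent with accelerator and stabiliser, absorbance at 630 nm; timing: enzyme reaction 45 min at room temperature, colour 5 min, stabilisation 30 min; also added: Phosphorylated 17-residue peptide substrate; compound dosing: one concentration, 20 µM, with 1.0% DMSO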
Rpn11 inh – inhibitors of human proteasome Rpn11; O00487; human 26S proteasome, Ub4-pepOG fluorescence polarization; 20S core pre-blocked with epoxomicin; inhibition, % at 20 µM; 360,000 compounds, 0.59% hits; AID 588493;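 active means inhibition at 20 µM, scaled to each plate's controls, above about 33%, limit read from the data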
STEP inh – inhibitors of human striatal-enriched phosphatase STEP; recombinant STEP, OMFP fluorogenic substrate, fluorescence; inhibition, % at 20 µM; 360,000 compounds, 0.25% hits; AID 588621;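 active means inhibition at 20 µM, scaled per plate between control wells, above about 37%, limit read from the data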;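 further: 0% = DMSO with enzyme and substrate and 100% = substrate only without enzyme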
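System: isolated STEP enzyme; schedule: 20 min enzyme reaction at room temperature, protected from light; medium: Bis-Tris buffer pH 6.0, 2.5 mM DTT, 0.005% Tween 20; signal: fluorescence, 480/540 nm; dosing: single compound dose of 20 µM, 1% DMSO final; also added: OMFP substrate, 25 µM final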
Rpn11 confirm – Rpn11 inhibition confirmation, single concentration; shares compounds with Rpn11 inh; purified human 26S proteasome, Ub4-pepOG fluorescence polarization; proteasome pretreated with epoxomicin; inhibition, % at 20 µM; 1,900 compounds, 29% hits; AID 602318
MMP-2 inh – counter-screen for RPN11 inhibitors: inhibition of human MMP-2; shares compounds with Rpn11 inh; 1,900 compounds, 4% hits; recombinant MMP-2, FRET peptide cleavage fluorescence; inhibition, % at 20 µM;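 further: human MMP-2 activated beforehand with APMA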
Thrombin FP – thrombin (bovine) inhibition counter-screen | shares compounds with Rpn11 inh | bovine thrombin cleavage of Ub4-pepOG, fluorescence polarization | inhibition, % at 20 µM | 1,900 compounds, 13% hits | AID 602333;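 active means mean inhibition at least 40% at 20 µM, or signal 3 deviations below plate average, so some actives read negative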;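 further: plate controls were thrombin with DMSO for no effect and buffer wells lacking thrombin for full effect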
Target sequence (P00735 whole entry, looked up): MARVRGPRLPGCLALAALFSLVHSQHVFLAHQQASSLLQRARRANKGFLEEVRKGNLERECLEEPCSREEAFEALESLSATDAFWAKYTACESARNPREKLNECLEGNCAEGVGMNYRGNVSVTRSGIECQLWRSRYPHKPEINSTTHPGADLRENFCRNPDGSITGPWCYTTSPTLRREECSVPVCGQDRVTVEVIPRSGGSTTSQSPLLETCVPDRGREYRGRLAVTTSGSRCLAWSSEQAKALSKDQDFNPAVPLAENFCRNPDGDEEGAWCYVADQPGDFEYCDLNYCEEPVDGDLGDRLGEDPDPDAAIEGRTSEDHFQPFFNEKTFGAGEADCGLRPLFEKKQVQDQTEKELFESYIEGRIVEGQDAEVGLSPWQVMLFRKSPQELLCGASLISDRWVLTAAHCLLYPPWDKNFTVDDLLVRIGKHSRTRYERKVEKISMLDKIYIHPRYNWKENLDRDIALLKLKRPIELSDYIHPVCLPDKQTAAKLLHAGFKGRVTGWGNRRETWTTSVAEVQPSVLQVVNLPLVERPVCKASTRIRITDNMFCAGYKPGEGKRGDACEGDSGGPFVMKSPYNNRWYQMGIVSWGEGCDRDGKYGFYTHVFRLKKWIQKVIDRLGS
* marks the source's active call; other numbers are inactive results; nt = not tested or not shown. This is a sample that favours compounds with a hit; in the whole collection about 2% have one here. Unless noted, no stated cut-off is given here; in the data, active means inhibition above about 40%; inactive means the rest.

SMILES | LMPTP block | DNMT1 inh | Scp1 inh | Rpn11 inh | STEP inh | Rpn11 confirm | MMP-2 inh | Thrombin FP
COc1ccc(Nc2nc(-c3c[nH]c4ccccc34)cs2)cc1 | 1 | -48 | 6 | 48* | 0 | 6 | 16 | 5
COc1ccccc1C(=O)Nc1nnc(SCC(=O)Nc2ccc3c(c2)oc2ccccc23)s1 | 0 | -12 | 0 | 63* | 1 | 23 | -24 | -2
CCOc1ccc2[nH]c3c(NCC(C)C)ncnc3c2c1 | 0 | 0 | -13 | -8 | 0 | nt | nt | nt
O=C(CN1CCN(c2nc(-c3ccc(Cl)cc3)cs2)CC1)NCc1ccco1 | 6 | -12 | 3 | 51* | 7 | 44* | 78* | 23
CCCCCc1nc2sc3c(c2c(=O)n1NC(=O)c1ccc([N+](=O)[O-])cc1)CC(C)(C)OC3 | 3 | 1 | -7 | 0 | 4 | nt | nt | nt
Cc1cc(C)n2nc(Sc3ncccc3[N+](=O)[O-])nc2n1 | -1 | 1 | -30 | 43* | -1 | -10 | -38 | -10
CC(OC(=O)c1cccs1)C(=O)NC1CC1 (stereo unspecified) | 0 | -2 | -1 | 38* | -1 | -4 | -36 | -19
O=C(c1cc(Br)c(Br)s1)N1CCOCC1 | -10 | -3 | -6 | -9 | 3 | nt | nt | nt
COc1ccc(NC(=O)Cn2c(=O)n(-c3ccc(OC)cc3OC)c(=O)c3c(C)c(C)sc32)cc1 | 0 | -2 | -17 | 10 | 1 | nt | nt | nt
COc1ccc2nc3cc(Cl)ccc3c(C#N)c2c1 | 2 | -4 | -9 | -6 | -3 | nt | nt | nt
CCCCC(=O)N(C)c1c(CC)nc2c(OCc3ccc(C(F)(F)F)cc3)cccn12 | 3 | -2 | nt | 0 | 5 | nt | nt | nt
COc1cc(C=C2CCCC(=Cc3ccc(OCC4CO4)c(OC)c3)C2=O)ccc1OCC1CO1 (stereo unspecified) | 1 | -20 | nt | 51* | -1 | 5 | -12 | -15
COc1ccc(Br)cc1CN1CCSCC1 | -2 | 3 | -5 | 6 | 0 | nt | nt | nt
Cc1cccc(-c2nc(Nc3cccc(O)c3)c3ccccc3n2)c1 | 16 | -14 | 0 | 60* | -3 | 19 | -28 | 12
[O-][n+]1cccc2c(Br)cc(Br)c(O)c21 | 5 | -8 | 2 | 53* | 5 | -20 | -8 | -7
COc1ccc(N(CC(C)C)S(=O)(=O)c2nnc(NC(=O)c3ccco3)s2)cc1 | 1 | 9 | 6 | 4 | -2 | nt | nt | nt
O=C(N/N=C/c1ccccc1O)NC12CC3CC(CC(C3)C1)C2 | 2 | -7 | -7 | -6 | -3 | nt | nt | nt
CC1CCN(c2nc(/C=C/c3ccccc3)nc3ccccc23)CC1 | 18 | 1 | 18 | 11 | 3 | nt | nt | nt
O=C(CCS(=O)(=O)c1ccccc1)Nc1ccc(S(=O)(=O)Nc2nccs2)cc1 | -2 | 3 | 5 | -4 | -1 | nt | nt | nt
COC(=O)c1sccc1NC(=O)c1cc(-c2ccc(C)cc2)nc2ccccc12 | 1 | 8 | 0 | -1 | -1 | nt | nt | nt
Fc1ccc(N2CCN(C3=Nc4cccc5cccc3c45)CC2)cc1 | 10 | -4 | -1 | 42* | 0 | 8 | -25 | 0
O=C(CSc1cccc2cccnc12)N/N=C/c1ccc(O)cc1 | 1 | 0 | 12 | -7 | 0 | nt | nt | nt
O=C1c2c(O)cccc2C(C2OC(CO)[C@@H](O)[C@H](O)[C@H]2O)c2cc(CO)cc(O)c21 (stereo partly specified) | 2 | -5 | -2 | -2 | 0 | nt | nt | nt
COc1ccc(NC(=O)c2ccc(C)cc2Cl)c([N+](=O)[O-])c1 | -1 | 0 | -5 | 48* | 0 | -6 | -26 | -8
COc1ccc(Nc2nc(-c3ccc(OC)cc3)cs2)cc1 | 1 | -8 | -5 | -2 | 2 | nt | nt | nt
SMILES | LMPTP block | DNMT1 inh | Scp1 inh | Rpn11 inh | STEP inh | Rpn11 confirm | MMP-2 inh | Thrombin FP
CCNC(=O)C1(C)CCCN1Cc1c(F)cccc1F (stereo unspecified) | 0 | 3 | nt | -4 | -6 | nt | nt | nt
O=C(O)CN1C(=O)/C(=C\c2ccc(OC(=O)c3ccco3)cc2)SC1=S | 2 | 0 | 6 | 122* | 15 | 96* | 0 | 68*
CC(C)Nc1nc(NC(C)C)nc(Oc2ccc(=O)n(C)n2)n1 | 1 | 0 | 1 | -1 | 0 | nt | nt | nt
CCOC(=O)C1=C(C)N(C[C@@H]2CC[C@@H](Cc3ccc(-c4ccccc4)cc3)O2)C(=O)NC1c1ccc(C(F)(F)F)cc1 (stereo partly specified) | 3 | -7 | -1 | 6 | 0 | nt | nt | nt
COc1ccc(CCC(=O)OCC(=O)Nc2ccc(OC)c(OC)c2)cc1OC | -1 | 2 | 2 | -9 | -3 | nt | nt | nt
Cc1noc(/C=C/c2ccco2)c1S(=O)(=O)N1CCC(C(=O)NC(C)c2ccccc2)CC1 (stereo unspecified) | 2 | -16 | -5 | 52* | 5 | 0 | -37 | -2
COc1cc(/C=C(/C#N)C(=O)NC(C)c2ccccc2)cc(OC)c1O (stereo unspecified) | -1 | 3 | -5 | 71* | -1 | 22 | -12 | 8
Cc1nnc(-c2cccc(Br)c2)c2cn(-c3ccccc3Cl)nc12 | 1 | 42 | 6 | 76* | 1 | 26 | -8 | 26
C=CCn1c(SCC(=O)Nc2cc(C)on2)nnc1-c1ccccc1F | -1 | -1 | -7 | 2 | -1 | nt | nt | nt
CCc1ccc(OCC(=O)NNC(=O)CSc2ncnc3sc(C)c(C)c23)cc1 | 2 | 45 | -6 | 60* | -2 | -12 | -31 | -24
CCc1ccc(-n2cccc2/C=C2/C(=N)N3C(=NC2=O)SN=C3S(C)(=O)=O)cc1 | 9 | 28 | 48 | 60* | 3 | 64* | 0 | 45*
Cc1cc(C(=O)N2CCC2(C)C(=O)Nc2cc(C(C)(C)C)nn2C)nn1C (stereo unspecified) | -3 | -1 | nt | 0 | 6 | nt | nt | nt
CCOC(=O)c1c(NC(=S)Nc2ccccc2)sc2c1CC(C)(C)SC2 | 3 | -25 | -9 | 42* | 1 | 8 | 81* | -11
CCOC(=O)C1(C)CCCN(C(=O)COc2ccccc2)C1 (stereo unspecified) | 0 | 2 | nt | -10 | -4 | nt | nt | nt
CC(C)c1ccc(OCC(=O)N(Cc2ccccc2)c2ccccn2)cc1 | 1 | 4 | 3 | 43* | -4 | 5 | -19 | 7
O=C1NC(=O)/C(=C\c2ccccc2OCc2ccc([N+](=O)[O-])cc2)N1 | 31 | 2 | 1 | 45* | 7 | -12 | -27 | -15

High-throughput results from PubChem BioAssay.
